# Results as given in paper PMC10825487 (Heliyon, 2024).
# Molecular target: DENV2 NS2B-NS3 protease (Dengue virus type 2, UniProt P29990)
# Assay: DENV2 NS2B-NS3 protease inhibition assay
# Type: biochemical
# Details: for fold decrease of inhibitory activity: based on IC50, compared to 3e; for IC50: IC50 (Table 3), in vitro inhibition of DENV2 NS2B-NS3 protease, two decimals
# Summary of the method: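 Recombinant DENV-2 NS2B-NS3 protease (pQE-30, E. coli XL1-Blue MRF', IPTG-induced, Ni-NTA-purified) at 3.5 µM in 200 mM Tris-HCl pH 8.5. Preincubated with test compound (700 µM screen; 5.5–700.0 µM for IC50) for 10 min at 37 °C. Then 150 µM Boc-Gly-Arg-Arg-MCA added, 1 h at 37 °C. AMC read at ex 365/em 410 nm. % inhibition relative to enzyme+substrate control, buffer blank subtracted. n = 3; IC50 by nonlinear regression.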
# Sequence of DENV2 NS2B-NS3 protease (P29990 1346-1475): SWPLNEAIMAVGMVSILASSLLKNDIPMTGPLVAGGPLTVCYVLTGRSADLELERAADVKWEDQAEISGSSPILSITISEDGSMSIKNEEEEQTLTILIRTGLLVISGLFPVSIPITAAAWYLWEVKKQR
# Sequence of DENV2 NS2B-NS3 protease (P29990 1476-1653): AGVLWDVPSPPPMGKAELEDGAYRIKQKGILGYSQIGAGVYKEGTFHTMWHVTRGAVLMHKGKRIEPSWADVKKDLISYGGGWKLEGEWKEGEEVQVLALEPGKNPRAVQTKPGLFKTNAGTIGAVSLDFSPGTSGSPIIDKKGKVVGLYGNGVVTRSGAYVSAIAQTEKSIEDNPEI
SMILES,inhibition at 700 µM,fold decrease of inhibitory activity,"fold decrease of inhibition (based on IC50, compared to 3k)",IC50
"Oc1c(Br)cccc1-c1nc2cc3nc4ccccc4nc3cc2[nH]1 [Compound 3f, 2-(3-bromo-2-hydroxyphenyl)-1H-imidazo [4,5-b]phenazine]",70.8 ± 1.46%,–,–,–
"Oc1ccc(-c2nc3cc4nc5ccccc5nc4cc3[nH]2)cc1 [Compound 3j, 2-(4-hydroxyphenyl)-1H-imidazo [4,5-b]phenazine]",60.3 ± 2.27%,3 fold,–,–
"COc1cc(-c2nc3cc4nc5ccccc5nc4cc3[nH]2)cc(OC)c1OC [Compound 3g, 2-(3,4,5-trimethoxyphenyl)-1H-imidazo [4,5-b]phenazine]",53.3 ± 2.76%,–,–,–
"COc1ccc(-c2nc3cc4nc5ccccc5nc4cc3[nH]2)cc1[N+](=O)[O-] [Compound 3a, 2-(4-methoxy-3-nitrophenyl)-1H-imidazo [4,5-b]phenazine]",83.5 ± 1.96%,1 fold,–,–
"Fc1ccc(-c2nc3cc4nc5ccccc5nc4cc3[nH]2)cc1 [Compound 3m, 2-(4-fluorophenyl)-1H-imidazo [4,5-b]phenazine]",84.8 ± 0.89%,–,2.2 fold,–
"COc1cc([N+](=O)[O-])ccc1-c1nc2cc3nc4ccccc4nc3cc2[nH]1 [Compound 3d, 2-(2-methoxy-4-nitrophenyl)-1H-imidazo [4,5-b]phenazine]",83.9 ± 1.67%,1.4 fold,–,–
"COc1ccc(-c2nc3cc4nc5ccccc5nc4cc3[nH]2)cc1OC [Compound 3c, 2-(3,4-dimethoxyphenyl)-1H-imidazo [4,5-b]phenazine]",55.31 ± 0.39%,–,–,–
"Oc1ccc(-c2nc3cc4nc5ccccc5nc4cc3[nH]2)c(O)c1 [Compound 3h, 2-(2,4-dihydroxyphenyl)-1H-imidazo [4,5-b]phenazine]",84.7 ± 1.26%,–,–,–
"Fc1ccccc1-c1nc2cc3nc4ccccc4nc3cc2[nH]1 [Compound 3l, 2-(2-fluorophenyl)-1H-imidazo [4,5-b]phenazine]",78.23 ± 0.03%,–,–,–
"Oc1ccccc1-c1nc2cc3nc4ccccc4nc3cc2[nH]1 [Compound 3b, 2-(2-hydroxyphenyl)-1H-imidazo [4,5-b]phenazine]",46.6 ± 1.68%,–,–,–
"O=c1c(O)c(-c2ccc(O)c(O)c2)oc2cc(O)cc(O)c12 [Quercetin, reference compound]",90.27 ± 0.49%,–,–,105 µM
"FC(F)(F)Oc1ccc(-c2nc3cc4nc5ccccc5nc4cc3[nH]2)cc1 [Compound 3k, 2-(4-(trifluoromethoxy)phenyl)-1H-imidazo [4,5-b]phenazine]",63.3 ± 2.8%,–,–,71.9 µM
"CC(C)c1ccc(-c2nc3cc4nc5ccccc5nc4cc3[nH]2)cc1 [Compound 3i, 2-(4-isopropylphenyl)-1H-imidazo [4,5-b]phenazine]",75.68 ± 0.26%,–,–,–
"O=[N+]([O-])c1ccc(-c2nc3cc4nc5ccccc5nc4cc3[nH]2)cc1O [Compound 3e, 2-(3-hydroxy-4-nitrophenyl)-1H-imidazo [4,5-b]phenazine]",95.5 ± 1.75%,–,–,54.8 µM
